Experiment [1] relates to Glycine max. Kind of experiment: Inhibition of soybean lipoxygenase using sodium linoleate substrate at 100 uM. The essentials: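 Soybean lipoxygenase (0.2 mL of 1/9 × 10^-4 w/v solution in saline) incubated at room temperature with compound in ethanol and sodium linoleate 100 µM. Conversion to 13-hydroperoxylinoleic acid recorded at 234 nm, compared against caffeic acid 600 µM as standard inhibitor.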

In experiment [2] the test system is Radical scavenging activity. Kind of experiment: Antioxidant activity assessed as reduction of DPPH radical generation at 50 uM incubated for 20 mins at room temperature. Set-up: scale not given: the % may be the effect or the level left. It is filed as functional. The essentials: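 DPPH radical interaction in ethanol, compound final 50 µM (equimolar with DPPH); ethanol as control. Absorbance at 517 nm read after 20 min at room temperature.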
In general terms: The DPPH test is a chemical assay of radical scavenging.

Experiment [3] in a line: Antioxidant activity assessed as inhibition of linoleic acid peroxidation at 100 uM by AAPH assay by UV spectrometry. It is filed as functional. The essentials:
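Linoleic acid dispersion (10 µL of 16 mM) in 0.05 M phosphate buffer pH 7.4 at 37 °C; oxidation started under air by adding 50 µL of 40 mM AAPH, with 10 µL aliquots of compound present. Conjugated diene hydroperoxide formation followed as rise in absorbance at 234 nm; blank run contained same DMSO level.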

Calls of active or inactive are those of the source. The rule behind the calls is not given here.

The inhibition is the percentage by which the read-out fell short of the control. `CC(Cc1ccc(O)c(O)c1)C(C)Cc1ccc(O)c(O)c1` (stereo not drawn) gave an inhibition in experiment [1] of 64%. Also, the Activity in experiment [2] was 81%.

Consider `Cc1c(C)c2c(c(C)c1O)CCC(C)(C(=O)O)O2` (stereo not drawn), for which the inhibition in experiment [3] stood at 63%.

With `CCCCSC1=N[C@@H](C(=O)OC)[C@@H]2C(=O)N(c3ccccc3)C(=O)[C@H]12` (relative stereo), the inhibition in experiment [1] was determined as 91%; in experiment [3], 82%. Moreover, the Activity in experiment [2] stood at 11%.

`CCCCSC1=N[C@H](C(=O)OC)[C@@H]2C(=O)N(c3ccccc3)C(=O)[C@H]12` (relative stereo): the inhibition was found to be 56% in experiment [1] and 89% in experiment [3]. Also, the Activity in experiment [2] turned out to be 7%.

Turning to `CCCSC1=N[C@@H](C(=O)OC)[C@@H]2C(=O)N(c3ccccc3)C(=O)[C@H]12` (relative stereo), the figures for the inhibition in experiment [1] and in experiment [3] were 43% and 86%, respectively. Moreover, the Activity in experiment [2] worked out at 7%.

Consider `CCCSC1=N[C@H](C(=O)OC)[C@@H]2C(=O)N(c3ccccc3)C(=O)[C@H]12` (relative stereo), for which the inhibition in experiment [1] was found to be 39%; in experiment [3], 86%. For the same compound, the Activity in experiment [2] was found to be 9%.

Turning to `CCSC1=N[C@@H](C(=O)OC)[C@@H]2C(=O)N(c3ccccc3)C(=O)[C@H]12` (relative stereo), the inhibition in experiment [1] worked out at 81%; in experiment [3], 91%. The Activity in experiment [2] is 11%.

Take `CCSC1=N[C@H](C(=O)OC)[C@@H]2C(=O)N(c3ccccc3)C(=O)[C@H]12` (relative stereo): the inhibition in experiment [1] came to 26%; in experiment [3] it was 89%. Besides, in experiment [2], the result was inactive.

Take `COC(=O)[C@@H]1N=C(SC(C)C)[C@H]2C(=O)N(c3ccccc3)C(=O)[C@H]21` (relative stereo): the figures for the inhibition in experiment [1] and in experiment [3] were 49% and 89%, respectively. In addition, the Activity in experiment [2] came to 12%.

Consider `COC(=O)[C@@H]1N=C(SC)[C@H]2C(=O)N(c3ccccc3)C(=O)[C@H]21` (relative stereo), for which the figures for the inhibition in experiment [1] and in experiment [3] were 51% and 93%, respectively. Moreover, in experiment [2], the Activity came to 26%.

`COC(=O)[C@@H]1N=C(SCc2ccccc2)[C@H]2C(=O)N(c3ccccc3)C(=O)[C@H]21` (relative stereo): the inhibition in experiment [1] was 83%; in experiment [3], 98%. For the same compound, in experiment [2], the Activity was 15%.

Consider `COC(=O)[C@H]1N=C(SC(C)C)[C@H]2C(=O)N(c3ccccc3)C(=O)[C@H]21` (relative stereo), for which the inhibition in experiment [1] worked out at 44%; in experiment [3], 72%. Moreover, the Activity in experiment [2] turned out to be 13%.

In the case of `COC(=O)[C@H]1N=C(SC)[C@H]2C(=O)N(c3ccccc3)C(=O)[C@H]21` (relative stereo), in experiment [3], the inhibition amounted to 84%. Further, in experiment [2], the Activity came to 8%.

As to `COC(=O)[C@H]1N=C(SCc2ccccc2)[C@H]2C(=O)N(c3ccccc3)C(=O)[C@H]21` (relative stereo), the inhibition amounted to 73% in experiment [1] and 76% in experiment [3]. Also, the Activity in experiment [2] stood at 11%.

(Values after ChEMBL document CHEMBL2069194, “Synthesis of sulfur containing dihydro-pyrrolo derivatives and their biological evaluation as antioxidants” (Bioorg Med Chem, 2012).)
